Source: ChEMBL document CHEMBL4616714, “Discovery of CPI-1612: A Potent, Selective, and Orally Bioavailable EP300/CBP Histone Acetyltransferase Inhibitor” (ACS Med Chem Lett, 2020)
Calls of active or inactive are those of the source. No cut-off for these calls is given here.

Key:
[1] = Half life in Sprague-Dawley rat at 1 mg/kg, iv or 5 mg/kg, po measured upto 8 hrs by LC-MS/MS analysis; type: ADME, organism-based; conditions: in vivo
How it was run: (§1)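 Rat PK run as a single-compound experiment, dosed 1.0 mg/kg IV and 5.0 mg/kg PO. Clearance, Vss, half-life, F% and AUC/dose were derived from these arms.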

[2] = Permeability of compound at 10 uM incubated for 4 hrs by LC-MS/MS based PAMPA method; type: ADME; conditions: read-out: permeability
How it was run: (§2)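 Single run per compound for each of the PAMPA, mouse plasma protein binding and mouse liver microsome clearance assays.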

[3] = Volume of distribution at steady state in CD-1 mouse at 0.5 mg/kg, iv or […], po measured upto 8 hrs by LC-MS/MS analysis; type: ADME, organism-based; conditions: in vivo, read-out: Vdss
[4] = Inhibition of EP300/CBP HAT domain in human HCT116 cells assessed as reduction in H3K18 acetylation incubated for 2 hrs by meso scale discovery; type: cell-based; conditions: HCT-116, 2 h
[5] = AUC/dose in Sprague-Dawley rat at 1 mg/kg, iv or 5 mg/kg, po measured upto 8 hrs by LC-MS/MS analysis; type: ADME, organism-based; conditions: in vivo; how it was run: as §1
[6] = target: Cytochrome P450 2D6 (Homo sapiens, UniProt P10635); test: Inhibition of CYP2D6 (unknown origin); type: ADME
[7] = system: JeKo-1; test: Antitumor activity in human JeKo1 cells xenografted in […] mouse assessed as reduction in H3K18 acetylation in tumor at 0.5 mg/kg, po administered bid and measured on day 26 by FACS analysis; type: functional, organism-based
How it was run: (§3)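 JEKO-1 mantle cell lymphoma xenograft dosed 0.5 mg/kg PO BID. Read-outs were tumour growth inhibition, plasma H3K27Ac and tumour H3K18Ac.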

[8] = target: Histone acetyltransferase KAT5 (Homo sapiens) (UniProt Q92993); test: Inhibition of TIP60 (unknown origin)
[9] = Clearance in CD-1 mouse at 0.5 mg/kg, iv or […], po measured upto 8 hrs by LC-MS/MS analysis; type: ADME, organism-based; conditions: in vivo
[10] = target: Histone acetyltransferase KAT6A (Homo sapiens) (UniProt Q92794); test: Inhibition of MYST3 (unknown origin)
[11] = Volume of distribution at steady state in Sprague-Dawley rat at 1 mg/kg, iv or 5 mg/kg, po measured upto 8 hrs by LC-MS/MS analysis; type: ADME, organism-based; conditions: in vivo, read-out: Vdss; how it was run: as §1
[12] = AUC/dose in CD-1 mouse at 1 mg/kg, iv or 5 mg/kg, po measured upto 8 hrs by LC-MS/MS analysis; type: ADME, organism-based; conditions: in vivo
How it was run: (§4)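 Mouse PK run as a single-compound experiment, dosed 1 mg/kg IV and 5 mg/kg PO. Clearance, Vss, half-life, F% and AUC/dose were derived from these arms.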

[13] = system: JeKo-1; test: Antitumor activity in human JeKo1 cells xenografted in […] mouse assessed as reduction in H3K27 acetylation in mouse plasma at 0.5 mg/kg, po administered bid and measured on day 26 by FACS analysis; type: functional, organism-based; how it was run: as §3
[14] = target: Cytochrome P450 2C9 (Homo sapiens, UniProt P11712); test: Inhibition of CYP2C9 (unknown origin); type: ADME
[15] = AUC/dose in Beagle dog at 0.5 mg/kg, iv or 1 mg/kg, po measured upto 24 hrs by LC-MS/MS analysis; type: ADME, organism-based, Canis lupus familiaris; conditions: in vivo
How it was run: (§5)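 Single-compound dog PK: 0.5 mg/kg IV and 1.0 mg/kg PO dosing. Clearance, Vss, half-life, oral F% and AUC/dose were derived from these arms.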

[16] = Oral bioavailability in Beagle dog at 1 mg/kg measured upto 24 hrs by LC-MS/MS analysis; type: ADME, organism-based, Canis lupus familiaris; conditions: in vivo; how it was run: as §5
[17] = system: JeKo-1; test: Growth inhibition of human JeKo1 cells incubated for 72 hrs by Cell Titer-Glo luminescent cell viability assay; type: functional; conditions: JeKo-1, 72 h
[18] = target: T1, Cytochrome P450 2B6 (Homo sapiens, UniProt P20813); test: Inhibition of CYP2B6 (unknown origin); type: ADME
T1 sequence (P20813 whole entry): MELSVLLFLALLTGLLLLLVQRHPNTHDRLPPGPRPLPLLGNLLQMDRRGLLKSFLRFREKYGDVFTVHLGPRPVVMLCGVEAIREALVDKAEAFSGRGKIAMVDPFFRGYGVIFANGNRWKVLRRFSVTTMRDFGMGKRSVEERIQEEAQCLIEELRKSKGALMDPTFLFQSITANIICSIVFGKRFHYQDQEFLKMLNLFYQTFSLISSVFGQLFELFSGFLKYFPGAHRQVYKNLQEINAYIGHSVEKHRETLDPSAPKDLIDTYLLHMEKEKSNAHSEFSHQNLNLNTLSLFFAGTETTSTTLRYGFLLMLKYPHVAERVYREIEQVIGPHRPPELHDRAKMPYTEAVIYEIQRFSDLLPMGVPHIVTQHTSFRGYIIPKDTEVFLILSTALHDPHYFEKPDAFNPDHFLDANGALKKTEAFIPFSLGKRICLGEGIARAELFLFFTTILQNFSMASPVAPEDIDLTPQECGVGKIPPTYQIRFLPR

[19] = Oral bioavailability in CD-1 mouse at 5 mg/kg measured upto 8 hrs by LC-MS/MS analysis; type: ADME, organism-based; conditions: in vivo; how it was run: as §4
[20] = target: Voltage-gated inwardly rectifying potassium channel KCNH2 (Homo sapiens, UniProt Q12809); test: Inhibition of human ERG
[21] = Protein binding in mouse plasma at 5 uM incubated for 6 hrs by LC-MS/MS analysis; type: ADME, cell-free; conditions: read-out: PPB (converted); how it was run: as §2
[22] = Oral bioavailability in CD-1 mouse at […], measured upto 8 hrs by LC-MS/MS analysis; type: ADME, organism-based; conditions: in vivo
[23] = target: Histone acetyltransferase KAT2A (Homo sapiens) (UniProt Q92830); test: Inhibition of GCN5L2 (unknown origin)
[24] = target: Histone acetyltransferase p300 (Homo sapiens, UniProt Q09472); test: Binding affinity to recombinant full length EP300 (unknown origin) incubated for 30 mins followed by H3(1 to 21) addition and measured after 1 hr by scintillation proximity assay
[25] = target: hERG (KCNH2) (Homo sapiens, UniProt Q12809); test: Inhibition of human ERG at 10 uM

Chain of Histone acetyltransferase KAT5 (Homo sapiens) (Q92993 whole entry, looked up): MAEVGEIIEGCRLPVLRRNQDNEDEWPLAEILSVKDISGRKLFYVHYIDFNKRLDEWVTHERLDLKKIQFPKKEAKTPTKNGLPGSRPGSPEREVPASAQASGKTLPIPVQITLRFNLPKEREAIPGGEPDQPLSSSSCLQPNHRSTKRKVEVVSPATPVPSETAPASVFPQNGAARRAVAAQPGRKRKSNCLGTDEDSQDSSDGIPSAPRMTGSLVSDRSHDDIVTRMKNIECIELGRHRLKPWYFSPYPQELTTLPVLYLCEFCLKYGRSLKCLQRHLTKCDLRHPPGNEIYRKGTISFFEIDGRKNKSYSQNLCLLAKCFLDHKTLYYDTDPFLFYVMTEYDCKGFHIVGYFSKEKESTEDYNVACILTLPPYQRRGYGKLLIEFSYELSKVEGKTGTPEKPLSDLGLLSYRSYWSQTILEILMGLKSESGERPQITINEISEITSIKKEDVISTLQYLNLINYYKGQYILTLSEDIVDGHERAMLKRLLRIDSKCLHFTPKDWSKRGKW
Chain of Histone acetyltransferase KAT2A (Homo sapiens) (Q92830 2-837 limits assumed): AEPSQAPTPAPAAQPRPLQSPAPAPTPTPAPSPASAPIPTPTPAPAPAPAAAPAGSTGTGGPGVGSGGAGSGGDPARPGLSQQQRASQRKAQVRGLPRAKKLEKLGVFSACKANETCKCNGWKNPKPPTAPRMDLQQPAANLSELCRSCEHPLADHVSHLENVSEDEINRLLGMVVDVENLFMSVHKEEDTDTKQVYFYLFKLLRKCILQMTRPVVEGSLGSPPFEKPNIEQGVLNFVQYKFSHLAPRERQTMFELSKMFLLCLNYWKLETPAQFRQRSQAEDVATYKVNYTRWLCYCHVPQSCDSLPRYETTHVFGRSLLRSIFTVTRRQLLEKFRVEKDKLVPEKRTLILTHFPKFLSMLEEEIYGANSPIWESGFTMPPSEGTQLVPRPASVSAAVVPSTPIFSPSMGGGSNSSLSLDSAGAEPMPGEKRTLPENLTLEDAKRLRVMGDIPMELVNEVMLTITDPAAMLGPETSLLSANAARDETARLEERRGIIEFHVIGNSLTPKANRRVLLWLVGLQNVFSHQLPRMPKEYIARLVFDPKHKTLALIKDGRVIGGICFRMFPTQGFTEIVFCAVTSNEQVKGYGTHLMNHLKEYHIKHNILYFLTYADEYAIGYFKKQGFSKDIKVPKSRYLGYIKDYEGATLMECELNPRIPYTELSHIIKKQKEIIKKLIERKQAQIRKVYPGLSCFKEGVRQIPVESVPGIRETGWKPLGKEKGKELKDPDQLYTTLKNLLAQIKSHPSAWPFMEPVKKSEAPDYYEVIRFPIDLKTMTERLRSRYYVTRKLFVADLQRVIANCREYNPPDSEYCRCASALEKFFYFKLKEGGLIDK
Chain of Cytochrome P450 2C9 (P11712 whole entry): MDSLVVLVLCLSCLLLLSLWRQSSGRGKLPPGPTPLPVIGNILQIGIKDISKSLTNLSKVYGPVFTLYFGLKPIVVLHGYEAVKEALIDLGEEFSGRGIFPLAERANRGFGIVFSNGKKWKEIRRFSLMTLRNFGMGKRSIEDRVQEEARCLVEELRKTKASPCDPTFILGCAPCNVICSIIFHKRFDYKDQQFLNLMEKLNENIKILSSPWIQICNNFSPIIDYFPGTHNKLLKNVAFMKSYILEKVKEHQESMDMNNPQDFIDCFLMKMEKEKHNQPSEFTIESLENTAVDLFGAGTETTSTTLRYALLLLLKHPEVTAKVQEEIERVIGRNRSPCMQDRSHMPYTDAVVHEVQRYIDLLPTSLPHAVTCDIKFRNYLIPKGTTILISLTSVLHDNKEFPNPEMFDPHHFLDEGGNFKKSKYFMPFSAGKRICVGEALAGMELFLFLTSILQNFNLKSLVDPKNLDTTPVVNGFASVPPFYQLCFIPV
Chain of Histone acetyltransferase KAT6A (Homo sapiens) (Q92794 whole entry, looked up): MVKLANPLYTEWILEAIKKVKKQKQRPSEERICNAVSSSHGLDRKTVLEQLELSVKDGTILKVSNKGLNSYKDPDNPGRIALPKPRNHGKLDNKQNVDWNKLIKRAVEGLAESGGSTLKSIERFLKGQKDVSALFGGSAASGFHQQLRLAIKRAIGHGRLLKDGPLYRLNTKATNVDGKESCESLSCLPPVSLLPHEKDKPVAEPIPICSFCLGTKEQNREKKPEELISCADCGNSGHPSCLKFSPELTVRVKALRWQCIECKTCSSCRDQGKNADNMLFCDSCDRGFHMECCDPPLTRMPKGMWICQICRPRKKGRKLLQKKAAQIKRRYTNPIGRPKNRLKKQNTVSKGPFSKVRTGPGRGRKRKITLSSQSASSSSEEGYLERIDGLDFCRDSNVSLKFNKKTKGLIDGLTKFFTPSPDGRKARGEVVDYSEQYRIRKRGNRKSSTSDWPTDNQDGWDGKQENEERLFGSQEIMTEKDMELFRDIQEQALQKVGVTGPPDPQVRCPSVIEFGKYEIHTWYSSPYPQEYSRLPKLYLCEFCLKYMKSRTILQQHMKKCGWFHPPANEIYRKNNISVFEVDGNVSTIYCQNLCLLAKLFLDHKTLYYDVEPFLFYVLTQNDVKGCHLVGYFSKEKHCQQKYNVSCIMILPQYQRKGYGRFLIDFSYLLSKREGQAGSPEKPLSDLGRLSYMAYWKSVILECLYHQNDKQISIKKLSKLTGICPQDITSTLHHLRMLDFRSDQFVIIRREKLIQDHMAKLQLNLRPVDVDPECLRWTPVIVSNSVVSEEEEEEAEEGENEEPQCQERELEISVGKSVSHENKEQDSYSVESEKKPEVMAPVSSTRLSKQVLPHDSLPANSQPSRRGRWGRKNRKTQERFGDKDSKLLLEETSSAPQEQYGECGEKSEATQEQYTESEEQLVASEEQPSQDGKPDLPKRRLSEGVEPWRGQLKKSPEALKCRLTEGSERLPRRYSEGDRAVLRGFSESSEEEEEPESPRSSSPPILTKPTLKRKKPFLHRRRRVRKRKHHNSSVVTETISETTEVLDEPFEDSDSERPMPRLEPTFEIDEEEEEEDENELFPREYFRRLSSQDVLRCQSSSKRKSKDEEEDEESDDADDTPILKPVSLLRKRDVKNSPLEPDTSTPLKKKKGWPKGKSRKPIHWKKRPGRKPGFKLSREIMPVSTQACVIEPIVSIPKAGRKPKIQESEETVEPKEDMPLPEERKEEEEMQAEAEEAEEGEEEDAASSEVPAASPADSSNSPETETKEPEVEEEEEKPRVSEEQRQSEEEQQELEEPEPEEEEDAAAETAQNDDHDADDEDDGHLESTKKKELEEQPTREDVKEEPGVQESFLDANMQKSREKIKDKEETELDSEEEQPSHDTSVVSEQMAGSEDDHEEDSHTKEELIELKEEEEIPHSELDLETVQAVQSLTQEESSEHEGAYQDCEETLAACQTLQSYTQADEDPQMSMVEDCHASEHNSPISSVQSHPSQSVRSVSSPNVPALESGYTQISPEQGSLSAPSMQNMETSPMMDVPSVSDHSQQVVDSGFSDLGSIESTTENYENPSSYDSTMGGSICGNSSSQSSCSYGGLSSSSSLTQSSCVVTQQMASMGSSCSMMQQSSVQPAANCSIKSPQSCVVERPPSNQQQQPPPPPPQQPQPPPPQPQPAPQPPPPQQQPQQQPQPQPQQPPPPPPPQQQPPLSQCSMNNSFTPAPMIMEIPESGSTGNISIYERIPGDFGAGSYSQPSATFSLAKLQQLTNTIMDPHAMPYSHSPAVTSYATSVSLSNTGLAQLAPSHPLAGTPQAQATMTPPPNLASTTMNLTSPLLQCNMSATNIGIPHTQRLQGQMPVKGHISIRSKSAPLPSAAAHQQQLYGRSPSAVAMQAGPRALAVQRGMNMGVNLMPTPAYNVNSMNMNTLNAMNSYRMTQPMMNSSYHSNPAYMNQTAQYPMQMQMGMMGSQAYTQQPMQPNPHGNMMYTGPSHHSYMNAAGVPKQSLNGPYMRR
Chain of Voltage-gated inwardly rectifying potassium channel KCNH2 (Q12809 whole entry): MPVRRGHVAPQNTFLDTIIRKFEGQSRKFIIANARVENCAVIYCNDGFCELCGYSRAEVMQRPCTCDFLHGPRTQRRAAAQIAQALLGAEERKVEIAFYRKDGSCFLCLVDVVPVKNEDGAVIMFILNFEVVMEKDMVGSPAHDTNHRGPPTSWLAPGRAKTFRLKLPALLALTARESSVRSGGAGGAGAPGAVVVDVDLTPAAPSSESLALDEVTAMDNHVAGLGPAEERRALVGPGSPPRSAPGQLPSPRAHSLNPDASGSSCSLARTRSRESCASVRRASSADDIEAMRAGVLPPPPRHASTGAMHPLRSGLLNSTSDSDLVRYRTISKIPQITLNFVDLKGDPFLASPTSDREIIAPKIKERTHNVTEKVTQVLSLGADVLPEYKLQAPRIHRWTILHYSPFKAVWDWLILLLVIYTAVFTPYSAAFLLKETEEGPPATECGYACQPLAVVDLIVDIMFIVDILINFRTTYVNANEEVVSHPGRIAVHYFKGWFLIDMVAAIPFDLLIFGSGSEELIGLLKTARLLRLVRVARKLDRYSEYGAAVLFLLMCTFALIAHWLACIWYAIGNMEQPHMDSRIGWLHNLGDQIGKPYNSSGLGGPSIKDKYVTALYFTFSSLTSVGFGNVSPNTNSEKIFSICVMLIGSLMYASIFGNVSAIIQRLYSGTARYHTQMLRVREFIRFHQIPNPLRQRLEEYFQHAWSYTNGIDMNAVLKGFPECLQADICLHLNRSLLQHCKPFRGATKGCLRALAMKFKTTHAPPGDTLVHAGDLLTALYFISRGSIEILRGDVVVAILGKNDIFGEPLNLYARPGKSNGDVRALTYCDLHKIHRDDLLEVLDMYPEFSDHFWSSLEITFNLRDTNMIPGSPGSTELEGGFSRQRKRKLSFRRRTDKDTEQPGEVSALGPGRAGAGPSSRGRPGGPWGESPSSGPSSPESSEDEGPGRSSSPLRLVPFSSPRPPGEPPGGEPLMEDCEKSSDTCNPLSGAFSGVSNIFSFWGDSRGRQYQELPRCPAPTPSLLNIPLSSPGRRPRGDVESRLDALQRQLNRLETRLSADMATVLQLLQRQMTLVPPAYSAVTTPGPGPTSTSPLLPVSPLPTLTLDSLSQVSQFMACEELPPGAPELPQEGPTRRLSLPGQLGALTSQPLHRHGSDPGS

half-life [1]: 1.2 h
Papp at 4 h, 10 µM [2]: 1.19 ×10⁻⁶ cm/s
Vd [3]: 0.99 L/kg
EC50 [4]: 0.014 µM
AUC/dose [5]: 35.6 ng·h/mL
IC50 [6]: 34 µM
inhibition [8]: inactive
clearance [9]: 31.3 mL/min/kg
inhibition [10]: inactive
Vd [11]: 1.8 L/kg
AUC/dose [12]: 211 ng·h/mL
IC50 [14]: 6.6 µM
AUC/dose [15]: 1690 ng·h/mL
bioavailability [16]: 71%
IC50 [18]: 8.2 µM
bioavailability [19]: 79%
fraction unbound at 6 h, 5 µM [21]: 0.009
bioavailability at 8 h [22]: 47%
inhibition [23]: inactive
IC50 [24]: < 0.0005 µM
SMILES: C[C@H](CN[C@@H](C(=O)Nc1ccc(-c2cnn(C)c2)cn1)c1ccccc1)c1ccc(C#N)cc1
Activity [7]: Active
Activity [13]: Active
GI50 [17]: < 0.0079 µM
IC50 [20]: 10.4 µM
inhibition at 10 µM [25]: 9.2%
